# Laboratory results reported in paper PMC3086726 (Nuclear medicine and biology, 2010).
# Where two headings read alike, the source gives them in different places.
# Assays:
# [1] = In vitro stability of 99mTc-cyclized analogues in PBS; assay type: physicochemical; details: pH 7.4, 37 °C
# Outline: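 Test peptides were labelled with 99mTc by exchange from 99mTc-glucoheptonate (pH 7.9–8.1, 60 °C, 30 min), purified by radio-RP-HPLC, mixed with gentisic acid and evaporated. They were diluted in PBS or 1 mM cysteine, adjusted to pH 7.4 and incubated at 37 °C. Aliquots at 1, 2, 4 and 24 h were analysed by RP-HPLC for % intact. Replicate measurements used radio-TLC on C18 (10% ammonium acetate; 1:1 TFA-water/acetonitrile).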
# [2] = assay type: in vitro ADME; details: mouse, serum, pH 7.4
# [3] = Stability of 99mTc-cyclized analogues to cysteine challenge; assay type: physicochemical; details: pH 7.4, 37 °C
# [4] = set-up: species or system CF-1 mice; details: mouse
substance,measurement,setting,value
^99mTc-Ac-Tyr^3-octreotate [99mTc-1],percent intact 99mTc-analogue post purification,[1]; 1 h,90.2 ± 2.4%
same,percent intact 99mTc-analogue post purification,[1]; 2 h,83.4 ± 5.2%
same,percent intact 99mTc-analogue post purification,[1]; 4 h,76.3 ± 3.4%
same,percent intact 99mTc-analogue post purification,[1]; 24 h,52.0 ± 5.6%
same,percent intact 99mTc-analogue post purification,[2]; 1 h,91.4 ± 1.8%
same,percent intact 99mTc-analogue post purification,[2]; 2 h,81.7 ± 4.1%
same,percent intact 99mTc-analogue post purification,[2]; 4 h,81.4 ± 4.7%
same,percent intact 99mTc-analogue post purification,[2]; 24 h,51.2 ± 4.4%
same,percent intact 99mTc-analogue post purification,"[3]; 1 mM Cys, 1 h",97.1 ± 3.3%
same,percent intact 99mTc-analogue post purification,"[3]; 1 mM Cys, 2 h",95.1 ± 2.7%
same,percent intact 99mTc-analogue post purification,"[3]; 1 mM Cys, 4 h",87.2 ± 1.0%
same,percent intact 99mTc-analogue post purification,"[3]; 1 mM Cys, 24 h",81.7 ± 1.8%
same,percent intact 99mTc-analogue post purification,"[3]; 10 mM Cys, 1 h",60.1 ± 5.1%
same,percent intact 99mTc-analogue post purification,"[3]; 10 mM Cys, 2 h",55.8 ± 6.9%
same,percent intact 99mTc-analogue post purification,"[3]; 10 mM Cys, 4 h",38.9 ± 3.7%
same,percent intact 99mTc-analogue post purification,"[3]; 10 mM Cys, 24 h",22.9 ± 4.5%
same,"In vivo biodistribution, Adrenals","[4]; 150 ug, 1 h",2.18 ± 0.69 %ID/g
same,"In vivo biodistribution, Blood","[4]; 150 ug, 1 h",4.31 ± 0.44 %ID/g
same,"In vivo biodistribution, Kidney","[4]; 150 ug, 1 h",8.00 ± 1.74 %ID/g
same,"In vivo biodistribution, Lg. Int","[4]; 150 ug, 1 h",1.70 ± 0.18 %ID/g
same,"In vivo biodistribution, Liver","[4]; 150 ug, 1 h",6.47 ± 1.64 %ID/g
same,"In vivo biodistribution, Muscle","[4]; 150 ug, 1 h",0.68 ± 0.06 %ID/g
same,"In vivo biodistribution, Pancreas","[4]; 150 ug, 1 h",2.08 ± 0.31 %ID/g
same,"In vivo biodistribution, Sm. lnt","[4]; 150 ug, 1 h",10.91 ± 2.12 %ID/g
same,"In vivo biodistribution, Spleen","[4]; 150 ug, 1 h",1.74 ± 0.24 %ID/g
same,"In vivo biodistribution, Stomach","[4]; 150 ug, 1 h",14.18 ± 4.97 %ID/g
same,"In vivo biodistribution, Adrenals",[4]; 1 h,1.53 ± 0.30 %ID/g
same,"In vivo biodistribution, Blood",[4]; 1 h,3.81 ± 0.10 %ID/g
same,"In vivo biodistribution, Kidney",[4]; 1 h,12.05 ± 2.14 %ID/g
same,"In vivo biodistribution, Lg. Int",[4]; 1 h,2.55 ± 0.21 %ID/g
same,"In vivo biodistribution, Liver",[4]; 1 h,4.17 ± 0.34 %ID/g
same,"In vivo biodistribution, Muscle",[4]; 1 h,0.53 ± 0.06 %ID/g
same,"In vivo biodistribution, Pancreas",[4]; 1 h,1.49 ± 0.06 %ID/g
same,"In vivo biodistribution, Sm. lnt",[4]; 1 h,15.48 ± 3.35 %ID/g
same,"In vivo biodistribution, Spleen",[4]; 1 h,1.30 ± 0.17 %ID/g
same,"In vivo biodistribution, Stomach",[4]; 1 h,11.69 ± 10.10 %ID/g
same,"In vivo biodistribution, Adrenals",[4]; 4 h,0.86 ± 0.43 %ID/g
same,"In vivo biodistribution, Blood",[4]; 4 h,1.50 ± 0.29 %ID/g
same,"In vivo biodistribution, Kidney",[4]; 4 h,6.54 ± 0.23 %ID/g
same,"In vivo biodistribution, Lg. Int",[4]; 4 h,22.09 ± 4.99 %ID/g
same,"In vivo biodistribution, Liver",[4]; 4 h,1.58 ± 0.06 %ID/g
same,"In vivo biodistribution, Muscle",[4]; 4 h,0.25 ± 0.06 %ID/g
same,"In vivo biodistribution, Pancreas",[4]; 4 h,0.55 ± 0.04 %ID/g
same,"In vivo biodistribution, Sm. lnt",[4]; 4 h,2.02 ± 0.67 %ID/g
same,"In vivo biodistribution, Spleen",[4]; 4 h,0.55 ± 0.13 %ID/g
same,"In vivo biodistribution, Stomach",[4]; 4 h,7.54 ± 4.16 %ID/g
same,"In vivo biodistribution, Adrenals",[4]; 24 h,0.12 ± 0.03 %ID/g
same,"In vivo biodistribution, Blood",[4]; 24 h,0.15 ± 0.02 %ID/g
same,"In vivo biodistribution, Kidney",[4]; 24 h,2.04 ± 0.37 %ID/g
same,"In vivo biodistribution, Lg. Int",[4]; 24 h,3.08 ± 1.60 %ID/g
same,"In vivo biodistribution, Liver",[4]; 24 h,0.39 ± 0.03 %ID/g
same,"In vivo biodistribution, Muscle",[4]; 24 h,0.05 ± 0.02 %ID/g
same,"In vivo biodistribution, Pancreas",[4]; 24 h,0.07 ± 0.01 %ID/g
same,"In vivo biodistribution, Sm. lnt",[4]; 24 h,0.68 ± 0.20 %ID/g
same,"In vivo biodistribution, Spleen",[4]; 24 h,0.08 ± 0.01 %ID/g
same,"In vivo biodistribution, Stomach",[4]; 24 h,1.26 ± 0.49 %ID/g
same,uptake in the various tissues and organs relative to TATE and 99mTc-2,[4]; in vivo,two to four times higher
"^99mTc-Ac-Cys^1,Tyr^3-octreotate [99mTc-2]",percent intact 99mTc-analogue post purification,[1]; 1 h,98.3 ± 0.5%
same,percent intact 99mTc-analogue post purification,[1]; 2 h,98.0 ± 0.2%
same,percent intact 99mTc-analogue post purification,[1]; 4 h,97.8 ± 0.9%
same,percent intact 99mTc-analogue post purification,[1]; 24 h,94.1 ± 1.4%
same,percent intact 99mTc-analogue post purification,[2]; 1 h,96.7 ± 0.8%
same,percent intact 99mTc-analogue post purification,[2]; 2 h,97.1 ± 0.7%
same,percent intact 99mTc-analogue post purification,[2]; 4 h,97.0 ± 0.2%
same,percent intact 99mTc-analogue post purification,[2]; 24 h,94.7 ± 2.4%
same,percent intact 99mTc-analogue post purification,"[3]; 10 mM Cys, 1 h",99.4 ± 0.3%
same,percent intact 99mTc-analogue post purification,"[3]; 10 mM Cys, 2 h",99.1 ± 0.5%
same,percent intact 99mTc-analogue post purification,"[3]; 10 mM Cys, 4 h",99.3 ± 0.1%
same,percent intact 99mTc-analogue post purification,"[3]; 10 mM Cys, 24 h",93.3 ± 0.7%
same,"In vivo biodistribution, Adrenals","[4]; 150 ug, 1 h",0.63 ± 0.19 %ID/g
same,"In vivo biodistribution, Blood","[4]; 150 ug, 1 h",1.38 ± 0.15 %ID/g
same,"In vivo biodistribution, Kidney","[4]; 150 ug, 1 h",2.97 ± 0.19 %ID/g
same,"In vivo biodistribution, Lg. Int","[4]; 150 ug, 1 h",0.56 ± 0.04 %ID/g
same,"In vivo biodistribution, Liver","[4]; 150 ug, 1 h",1.78 ± 0.59 %ID/g
same,"In vivo biodistribution, Muscle","[4]; 150 ug, 1 h",0.43 ± 0.05 %ID/g
same,"In vivo biodistribution, Pancreas","[4]; 150 ug, 1 h",0.54 ± 0.10 %ID/g
same,"In vivo biodistribution, Sm. lnt","[4]; 150 ug, 1 h",24.29 ± 3.21 %ID/g
same,"In vivo biodistribution, Spleen","[4]; 150 ug, 1 h",0.47 ± 0.07 %ID/g
same,"In vivo biodistribution, Stomach","[4]; 150 ug, 1 h",5.69 ± 0.45 %ID/g
same,"In vivo biodistribution, Adrenals",[4]; 1 h,0.36 ± 0.04 %ID/g
same,"In vivo biodistribution, Blood",[4]; 1 h,0.95 ± 0.12 %ID/g
same,"In vivo biodistribution, Kidney",[4]; 1 h,2.61 ± 0.64 %ID/g
same,"In vivo biodistribution, Lg. Int",[4]; 1 h,0.53 ± 0.08 %ID/g
same,"In vivo biodistribution, Liver",[4]; 1 h,1.60 ± 0.17 %ID/g
same,"In vivo biodistribution, Muscle",[4]; 1 h,0.26 ± 0.02 %ID/g
same,"In vivo biodistribution, Pancreas",[4]; 1 h,0.46 ± 0.15 %ID/g
same,"In vivo biodistribution, Sm. lnt",[4]; 1 h,20.28 ± 3.58 %ID/g
same,"In vivo biodistribution, Spleen",[4]; 1 h,0.38 ± 0.09 %ID/g
same,"In vivo biodistribution, Stomach",[4]; 1 h,2.95 ± 1.42 %ID/g
same,"In vivo biodistribution, Adrenals",[4]; 4 h,0.22 ± 0.07 %ID/g
same,"In vivo biodistribution, Blood",[4]; 4 h,0.34 ± 0.04 %ID/g
same,"In vivo biodistribution, Kidney",[4]; 4 h,1.43 ± 0.34 %ID/g
same,"In vivo biodistribution, Lg. Int",[4]; 4 h,28.18 ± 4.57 %ID/g
same,"In vivo biodistribution, Liver",[4]; 4 h,0.47 ± 0.15 %ID/g
same,"In vivo biodistribution, Muscle",[4]; 4 h,0.08 ± 0.04 %ID/g
same,"In vivo biodistribution, Pancreas",[4]; 4 h,0.15 ± 0.03 %ID/g
same,"In vivo biodistribution, Sm. lnt",[4]; 4 h,1.94 ± 0.50 %ID/g
same,"In vivo biodistribution, Spleen",[4]; 4 h,0.12 ± 0.01 %ID/g
same,"In vivo biodistribution, Stomach",[4]; 4 h,3.88 ± 0.54 %ID/g
same,"In vivo biodistribution, Adrenals",[4]; 24 h,0.03 ± 0.01 %ID/g
same,"In vivo biodistribution, Blood",[4]; 24 h,0.06 ± 0.01 %ID/g
same,"In vivo biodistribution, Kidney",[4]; 24 h,0.48 ± 0.10 %ID/g
same,"In vivo biodistribution, Lg. Int",[4]; 24 h,1.18 ±0.66 %ID/g
same,"In vivo biodistribution, Liver",[4]; 24 h,0.11 ± 0.01 %ID/g
same,"In vivo biodistribution, Muscle",[4]; 24 h,0.01 ± 0.01 %ID/g
same,"In vivo biodistribution, Pancreas",[4]; 24 h,0.02 ± 0.01 %ID/g
same,"In vivo biodistribution, Sm. lnt",[4]; 24 h,0.22 ± 0.04 %ID/g
same,"In vivo biodistribution, Spleen",[4]; 24 h,0.04 ± 0.01 %ID/g
same,"In vivo biodistribution, Stomach",[4]; 24 h,0.61 ± 0.15 %ID/g
